Measurements reported in ChEMBL document CHEMBL5678815 (Clin Cancer Res, 2017).
Calls of active or inactive are those of the source. No cut-off for these calls is given here.

Tests used:
[1] = target: Tyrosine-protein kinase Yes (Homo sapiens) (UniProt P07947); test: Inhibition of human YES assessed as remaining activity at 1 uM by ATP-competition binding assay relative to control
Procedure, shortened: (§1)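 Single-concentration (1 μM) screen in an ATP-site-dependent competition binding assay (KINOMEscan, outsourced) covering 395 human kinases, mutants included. Non-covalent binding was read as the remaining signal relative to the control signal.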

[2] = target: Cyclin-dependent kinase 16 (Homo sapiens) (UniProt Q00536); test: Inhibition of human PCTK1 assessed as remaining activity at 1 uM by ATP-competition binding assay relative to control
Procedure, shortened: (§2)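 Single-point profiling at 1μM in an ATP-site-dependent competition binding assay across a panel of 395 human kinases, including mutant forms. The read-out is kinase binding signal in the presence of test agent, expressed as inhibition relative to the control signal. This screen assessed noncovalent binding interactions.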

[3] = test system: Epidermal growth factor receptor (Homo sapiens), P00533 [L858R,T790M]; test: Inhibition of human EGFR L858R/T790M mutant assessed as remaining activity at 1 uM by ATP-competition binding assay relative to control
Procedure, shortened: (§3)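 KINOMEscan ATP-site-dependent competition binding assay across a 395-kinase human panel including mutants; compound tested at 1μM; binding expressed relative to control signal.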

[4] = target: SRSF protein kinase 3 (Homo sapiens) (UniProt Q9UPE1); test: Inhibition of human SRPK3 assessed as remaining activity at 1 uM by ATP-competition binding assay relative to control; procedure, shortened: as §1
Sequence of SRSF protein kinase 3 (Homo sapiens) (Q9UPE1 whole entry): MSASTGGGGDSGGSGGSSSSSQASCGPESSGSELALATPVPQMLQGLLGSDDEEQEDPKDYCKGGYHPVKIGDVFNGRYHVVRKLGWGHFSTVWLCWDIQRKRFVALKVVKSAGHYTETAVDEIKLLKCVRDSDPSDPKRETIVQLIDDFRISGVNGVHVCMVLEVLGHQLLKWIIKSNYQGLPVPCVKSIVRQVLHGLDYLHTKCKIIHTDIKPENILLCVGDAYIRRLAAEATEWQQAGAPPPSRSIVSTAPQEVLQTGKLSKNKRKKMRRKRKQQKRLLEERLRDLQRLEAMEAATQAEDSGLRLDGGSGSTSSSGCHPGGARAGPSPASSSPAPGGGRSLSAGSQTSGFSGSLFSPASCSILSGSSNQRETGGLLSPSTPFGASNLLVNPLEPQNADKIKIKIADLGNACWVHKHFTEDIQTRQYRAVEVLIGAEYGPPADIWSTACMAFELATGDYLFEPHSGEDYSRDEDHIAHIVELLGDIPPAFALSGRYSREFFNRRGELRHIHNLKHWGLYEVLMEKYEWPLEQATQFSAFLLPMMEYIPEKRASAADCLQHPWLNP

[5] = target: Ribosomal protein S6 kinase alpha-4 (Homo sapiens) (UniProt O75676); test: Inhibition of human RPS6KA4 assessed as remaining activity at 1 uM by ATP-competition binding assay relative to control; procedure, shortened: as §1
Sequence of Ribosomal protein S6 kinase alpha-4 (Homo sapiens) (O75676 whole entry, looked up, the tested form may be a part): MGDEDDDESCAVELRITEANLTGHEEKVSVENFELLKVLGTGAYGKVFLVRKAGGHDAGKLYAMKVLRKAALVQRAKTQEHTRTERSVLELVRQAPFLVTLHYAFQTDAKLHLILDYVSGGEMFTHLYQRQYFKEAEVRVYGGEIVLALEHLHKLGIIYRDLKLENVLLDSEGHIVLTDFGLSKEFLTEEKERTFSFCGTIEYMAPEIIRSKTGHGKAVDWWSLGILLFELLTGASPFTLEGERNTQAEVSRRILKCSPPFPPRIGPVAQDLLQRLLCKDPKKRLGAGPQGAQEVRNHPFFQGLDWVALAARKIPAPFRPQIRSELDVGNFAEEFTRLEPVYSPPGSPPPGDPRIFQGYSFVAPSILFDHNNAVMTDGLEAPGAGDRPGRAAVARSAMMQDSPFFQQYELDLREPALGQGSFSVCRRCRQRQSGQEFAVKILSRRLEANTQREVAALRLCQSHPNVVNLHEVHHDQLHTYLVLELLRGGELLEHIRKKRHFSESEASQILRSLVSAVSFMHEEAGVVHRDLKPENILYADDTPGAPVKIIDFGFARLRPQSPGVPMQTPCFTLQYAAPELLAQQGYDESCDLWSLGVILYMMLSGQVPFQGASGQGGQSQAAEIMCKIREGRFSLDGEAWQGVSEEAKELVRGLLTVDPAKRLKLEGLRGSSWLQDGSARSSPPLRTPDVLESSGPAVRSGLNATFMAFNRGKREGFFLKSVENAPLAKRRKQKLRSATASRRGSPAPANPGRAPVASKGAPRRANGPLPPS

[6] = test system: eIF-2-alpha kinase GCN2 (Homo sapiens), Q9P2K8 [S808G]; test: Inhibition of human GCN2 S808G mutant kinase domain 2 assessed as remaining activity at 1 uM by ATP-competition binding assay relative to control; procedure, shortened: as §2
[7] = Antileukemic activity against human CLL mononuclear cells xenografted NSG mouse assessed as change in blood cells at 0.16 mg/ml preadministered with compound via drinking water and measured after 3 weeks by flow cytometry analysis relative to control; type: functional, CLL mononuclear cell
Procedure, shortened: (§4)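 Primary CLL patient mononuclear cells (1 × 10^8 per mouse) engrafted into NSG mice on day 0 after busulfan priming on day −1. Vehicle or drug was given in drinking water from day −1. Mice were killed 3 weeks after engraftment; spleens homogenized, filtered and RBC-lysed; whole blood collected. Six patients, 2–5 mice per patient; paired t-test per patient.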

[8] = test system: Fibroblast growth factor receptor 3 (Homo sapiens), P22607 [G697C]; test: Inhibition of human FGFR3 G697C mutant assessed as remaining activity at 1 uM by ATP-competition binding assay relative to control; procedure, shortened: as §2
[9] = target: cAMP-dependent protein kinase catalytic subunit beta (Homo sapiens) (UniProt P22694); test: Inhibition of human PKAC-beta assessed as remaining activity at 1 uM by ATP-competition binding assay relative to control; procedure, shortened: as §1
Splenocyte [10] = test: In vivo inhibition of BCR signaling in female […] mouse assessed as CD69 expression at 1.3 mg/kg, po administered and measured after stimulation with anti-IgM for 18 h by flow cytometry analysis; type: functional, organism-based
Procedure, shortened: (§5)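 Female C57BL/6 mice (5 per group per dose) were gavaged orally at 0.1–30 mg/kg. At 3 h, splenocytes were stimulated with anti-mouse IgM 10 μg/mL for 18 h at 37°C, 5% CO2. After Fc block, cells were stained for CD19 and CD69 with 7-AAD viability dye; >5,000 gated CD19+ cells acquired by flow cytometry.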

[11] = target: Mitogen-activated protein kinase kinase kinase 19 (Homo sapiens) (UniProt Q56UN5); test: Inhibition of human YSK4 assessed as remaining activity at 1 uM by ATP-competition binding assay relative to control; procedure, shortened: as §1
[12] = target: Macrophage colony-stimulating factor 1 receptor (Homo sapiens) (UniProt P07333); test: Inhibition of human CSF1R assessed as remaining activity at 1 uM by ATP-competition binding assay relative to control
Procedure, shortened: (§6)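 KINOMEscan ATP-site-dependent competition binding panel of 395 human kinases, with compound tested at 1 μM. Binding is reported as remaining signal relative to control.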

[13] = target: Casein kinase I isoform alpha-like (Homo sapiens) (UniProt Q8N752); test: Inhibition of human CSNK1A1L assessed as remaining activity at 1 uM by ATP-competition binding assay relative to control; procedure, shortened: as §6
[14] = target: Serine/threonine-protein kinase/endoribonuclease IRE1 (Homo sapiens) (UniProt O75460); test: Inhibition of human ERN1 assessed as remaining activity at 1 uM by ATP-competition binding assay relative to control; procedure, shortened: as §2
Sequence of Serine/threonine-protein kinase/endoribonuclease IRE1 (Homo sapiens) (O75460 19-977 limits assumed): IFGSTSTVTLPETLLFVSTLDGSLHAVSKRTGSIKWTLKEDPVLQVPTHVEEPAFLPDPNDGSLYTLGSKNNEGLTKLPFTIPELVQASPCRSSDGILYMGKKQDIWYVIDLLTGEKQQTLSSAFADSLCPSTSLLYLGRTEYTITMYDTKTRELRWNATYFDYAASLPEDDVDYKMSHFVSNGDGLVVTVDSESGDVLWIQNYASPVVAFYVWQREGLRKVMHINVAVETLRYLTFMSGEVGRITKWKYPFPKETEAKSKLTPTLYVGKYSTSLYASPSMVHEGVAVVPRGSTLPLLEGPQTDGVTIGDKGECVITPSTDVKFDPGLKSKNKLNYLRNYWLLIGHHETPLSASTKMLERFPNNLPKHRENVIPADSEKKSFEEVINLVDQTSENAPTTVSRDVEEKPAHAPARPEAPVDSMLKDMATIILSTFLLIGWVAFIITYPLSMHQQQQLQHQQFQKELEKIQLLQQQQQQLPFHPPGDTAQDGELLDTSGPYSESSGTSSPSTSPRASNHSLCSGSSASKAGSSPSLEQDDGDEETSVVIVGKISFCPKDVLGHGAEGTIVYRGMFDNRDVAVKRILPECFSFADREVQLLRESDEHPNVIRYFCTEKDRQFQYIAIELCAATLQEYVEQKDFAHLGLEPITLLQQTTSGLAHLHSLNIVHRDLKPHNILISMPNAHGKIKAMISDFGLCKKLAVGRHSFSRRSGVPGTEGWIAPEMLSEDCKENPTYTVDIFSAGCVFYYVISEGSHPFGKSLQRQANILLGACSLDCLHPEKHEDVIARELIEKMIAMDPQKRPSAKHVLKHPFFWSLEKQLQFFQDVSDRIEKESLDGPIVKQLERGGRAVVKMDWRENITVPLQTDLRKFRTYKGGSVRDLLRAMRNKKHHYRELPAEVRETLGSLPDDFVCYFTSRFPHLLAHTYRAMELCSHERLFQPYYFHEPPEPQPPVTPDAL

[15] = target: Non-receptor tyrosine-protein kinase TNK1 (Homo sapiens) (UniProt Q13470); test: Inhibition of human TNK1 assessed as remaining activity at 1 uM by ATP-competition binding assay relative to control; procedure, shortened: as §1
Splenocyte [16] = test: In vivo inhibition of BCR signaling in female […] mouse assessed as […] CD69 expression at 1 to 3 mg/kg, po administered and measured after stimulation with anti-IgM for 18 h by flow cytometry analysis; type: functional, organism-based; conditions: dose 1-3 mg/kg; procedure, shortened: as §5
[17] = Antileukemic activity against human CLL mononuclear cells xenografted NSG mouse assessed as inhibition in cell proliferation measuring by Ki67 expression level at 0.3 to 0.16 mg/ml preadministered with compound via drinking water and measured after 3 weeks by flow cytometry analysis relative to control; type: functional; conditions: dose 0.3-0.16 mg/ml, at 0.16 to 0.3 mg/mL; procedure, shortened: as §4
[18] = target: Serine/threonine-protein kinase PLK4 (Homo sapiens) (UniProt O00444); test: Inhibition of human PLK4 assessed as remaining activity at 1 uM by ATP-competition binding assay relative to control; procedure, shortened: as §1
Sequence of Serine/threonine-protein kinase PLK4 (Homo sapiens) (O00444 whole entry): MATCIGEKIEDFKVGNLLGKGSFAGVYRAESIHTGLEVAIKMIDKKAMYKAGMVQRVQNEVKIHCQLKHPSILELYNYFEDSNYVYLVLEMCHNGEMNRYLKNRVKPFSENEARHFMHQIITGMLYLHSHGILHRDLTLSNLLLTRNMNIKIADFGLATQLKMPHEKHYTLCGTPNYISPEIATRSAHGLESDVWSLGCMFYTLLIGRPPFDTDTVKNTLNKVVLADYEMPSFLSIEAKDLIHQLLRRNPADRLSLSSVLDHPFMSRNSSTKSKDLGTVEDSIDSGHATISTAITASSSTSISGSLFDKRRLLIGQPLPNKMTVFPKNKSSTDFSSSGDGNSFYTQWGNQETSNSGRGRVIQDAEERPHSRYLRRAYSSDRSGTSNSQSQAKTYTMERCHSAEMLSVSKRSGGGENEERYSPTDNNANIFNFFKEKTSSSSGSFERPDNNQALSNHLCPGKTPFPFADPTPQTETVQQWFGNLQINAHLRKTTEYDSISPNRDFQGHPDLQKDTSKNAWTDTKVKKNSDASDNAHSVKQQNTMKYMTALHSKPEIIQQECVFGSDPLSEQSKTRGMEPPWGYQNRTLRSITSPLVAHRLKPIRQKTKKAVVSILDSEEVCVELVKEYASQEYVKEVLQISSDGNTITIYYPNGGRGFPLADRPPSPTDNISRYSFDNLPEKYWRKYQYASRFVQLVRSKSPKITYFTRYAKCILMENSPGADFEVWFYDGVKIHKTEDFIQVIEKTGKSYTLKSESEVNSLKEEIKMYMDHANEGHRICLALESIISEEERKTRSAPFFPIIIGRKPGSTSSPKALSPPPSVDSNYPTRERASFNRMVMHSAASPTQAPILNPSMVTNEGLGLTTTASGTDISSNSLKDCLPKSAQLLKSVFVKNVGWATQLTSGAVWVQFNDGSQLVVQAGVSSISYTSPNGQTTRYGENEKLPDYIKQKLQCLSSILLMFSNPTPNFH

[19] = target: RAC-beta serine/threonine-protein kinase (Homo sapiens) (UniProt P31751); test: Inhibition of human AKT2 assessed as remaining activity at 1 uM by ATP-competition binding assay relative to control; procedure, shortened: as §6
[20] = test system: Epidermal growth factor receptor (Homo sapiens), P00533 [L861Q]; test: Inhibition of human EGFR L861Q mutant assessed as remaining activity at 1 uM by ATP-competition binding assay relative to control; procedure, shortened: as §3
[21] = target: Tyrosine-protein kinase HCK (Homo sapiens) (UniProt P08631); test: Inhibition of human HCK assessed as remaining activity at 1 uM by ATP-competition binding assay relative to control; procedure, shortened: as §2
Sequence of Tyrosine-protein kinase HCK (Homo sapiens) (P08631 2-526 limits assumed): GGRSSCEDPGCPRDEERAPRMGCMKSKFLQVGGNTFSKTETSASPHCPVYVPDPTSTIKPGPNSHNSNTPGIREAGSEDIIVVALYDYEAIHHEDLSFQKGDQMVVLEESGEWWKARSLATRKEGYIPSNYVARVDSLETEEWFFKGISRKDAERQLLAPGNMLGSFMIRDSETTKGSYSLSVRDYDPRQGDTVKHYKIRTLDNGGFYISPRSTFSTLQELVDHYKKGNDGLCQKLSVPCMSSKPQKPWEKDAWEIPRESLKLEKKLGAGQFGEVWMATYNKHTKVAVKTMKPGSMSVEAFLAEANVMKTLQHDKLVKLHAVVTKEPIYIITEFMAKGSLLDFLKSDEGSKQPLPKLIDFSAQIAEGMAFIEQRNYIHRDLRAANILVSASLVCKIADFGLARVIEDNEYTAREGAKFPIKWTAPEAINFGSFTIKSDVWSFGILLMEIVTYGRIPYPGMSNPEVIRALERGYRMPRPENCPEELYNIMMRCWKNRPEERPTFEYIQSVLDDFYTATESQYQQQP

[22] = target: Tyrosine-protein kinase receptor Tie-1 (Homo sapiens) (UniProt P35590); test: Inhibition of human TIE1 assessed as remaining activity at 1 uM by ATP-competition binding assay relative to control; procedure, shortened: as §1
Sequence of Tyrosine-protein kinase receptor Tie-1 (Homo sapiens) (P35590 whole entry): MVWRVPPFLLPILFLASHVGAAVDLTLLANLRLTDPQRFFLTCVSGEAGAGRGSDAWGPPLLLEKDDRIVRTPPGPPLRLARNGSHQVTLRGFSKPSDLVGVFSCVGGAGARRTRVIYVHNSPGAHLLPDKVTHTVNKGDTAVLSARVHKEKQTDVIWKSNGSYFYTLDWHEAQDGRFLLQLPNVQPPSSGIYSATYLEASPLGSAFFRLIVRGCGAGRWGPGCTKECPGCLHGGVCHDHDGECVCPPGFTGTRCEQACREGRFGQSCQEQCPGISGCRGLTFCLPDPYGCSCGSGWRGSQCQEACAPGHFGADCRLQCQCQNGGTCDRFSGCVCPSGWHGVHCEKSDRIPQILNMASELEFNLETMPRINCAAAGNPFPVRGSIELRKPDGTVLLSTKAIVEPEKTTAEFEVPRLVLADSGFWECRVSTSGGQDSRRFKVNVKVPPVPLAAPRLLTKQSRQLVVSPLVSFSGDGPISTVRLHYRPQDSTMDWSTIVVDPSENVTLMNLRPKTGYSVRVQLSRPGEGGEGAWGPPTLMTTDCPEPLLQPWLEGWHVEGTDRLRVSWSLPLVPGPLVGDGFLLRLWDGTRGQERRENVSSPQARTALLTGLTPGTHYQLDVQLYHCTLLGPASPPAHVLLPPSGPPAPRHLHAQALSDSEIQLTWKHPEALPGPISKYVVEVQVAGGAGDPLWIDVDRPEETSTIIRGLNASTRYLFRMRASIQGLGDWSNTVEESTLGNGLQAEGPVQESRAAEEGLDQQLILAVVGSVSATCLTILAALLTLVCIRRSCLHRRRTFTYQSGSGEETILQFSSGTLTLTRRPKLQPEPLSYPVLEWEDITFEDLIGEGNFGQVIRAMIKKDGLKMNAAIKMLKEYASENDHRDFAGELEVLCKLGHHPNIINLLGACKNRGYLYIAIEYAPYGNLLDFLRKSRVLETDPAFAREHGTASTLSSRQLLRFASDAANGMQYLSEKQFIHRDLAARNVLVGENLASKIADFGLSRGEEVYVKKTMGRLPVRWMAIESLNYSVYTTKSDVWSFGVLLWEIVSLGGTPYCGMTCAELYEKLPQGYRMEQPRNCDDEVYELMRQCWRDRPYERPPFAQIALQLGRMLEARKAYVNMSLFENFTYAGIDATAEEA

[23] = target: Tyrosine-protein kinase Lck (Homo sapiens) (UniProt P06239); test: Inhibition of human LCK assessed as remaining activity at 1 uM by ATP-competition binding assay relative to control; procedure, shortened: as §2
[24] = target: Serine/threonine-protein kinase B-raf (Homo sapiens) (UniProt P15056); test: Inhibition of human BRAF assessed as remaining activity at 1 uM by ATP-competition binding assay relative to control; procedure, shortened: as §6
[25] = target: Casein kinase II subunit alpha (Homo sapiens) (UniProt P68400); test: Inhibition of human CSNK2A1 assessed as remaining activity at 1 uM by ATP-competition binding assay relative to control; procedure, shortened: as §6

`CC#CC(=O)N1CCC[C@H]1c1nc(-c2ccc(C(=O)Nc3ccccn3)cc2)c2c(N)nccn12` [ACALABRUTINIB] gave an Activity [1] of 83%, an Activity [2] of 100% and an Activity [3] of 94%. It also gave an Activity [4] of 93%, an Activity [5] of 90% and an Activity [6] of 90%. It also gave an Activity [7] of 76%, an Activity [8] of 77% and an Activity [9] of 88%. For the same molecule, the Activity (Splenocyte [10]) was “Active”, the Activity [11] was 90% and the Activity [12] was 84%. It also gave an Activity [13] of 92%, an Activity [14] of 85% and an Activity [15] of 90%. For the same molecule, the Activity (Splenocyte [16]) was “Active”, the “inhibition (INH)” value [17] was 50% and the Activity [18] was 80%. For the same molecule, the Activity [19] was 100%, the Activity [20] was 84% and the Activity [21] was 62%. The Activity [22] was 89%, the Activity [23] was 90% and the Activity [24] was 64%. The Activity [25] was 54%.
